The values that follow come from ChEMBL document CHEMBL3526139, “Clinical pharmacokinetics, metabolism, and drug-drug interaction of carfilzomib” (Drug Metab Dispos, 2013).

The target of series [1] is T1, CYP3A (Homo sapiens, UniProt P08684+P20815+P24462+Q9HB55). The experiment in a line: Time-dependent inhibition of CYP3A in human liver microsomes assessed as testosterone 6-hydroxylation using testosterone as substrate by LC-MS/MS analysis. It counts as ADME. The settings on record: probe testosterone (6-hydroxylation). An outline of the steps: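 Pooled HLM (16 donors, mixed sex), 37°C, duplicate. IC50: carfilzomib 0.01–10 µM preincubated 30 min, then testosterone near Km (100 µM) at 0.1 mg/mL protein, 5 min, LC-MS/MS, relative to 0.5% acetonitrile control. KI/kinact: 0–8 µM preincubated 0–30 min with 2.5 mg/mL HLM plus NADPH-generating system, diluted 25-fold, testosterone 200 µM for 5 min.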

Series [2] relates to Plasma. Nature of the series: Drug metabolism in plasma of iv dosed human patient with relapsed and refractory hematological malignancies assessed as morpholino-hPhe-Leu-Phe-Leu-diol metabolite formation administered on days 1, 2, 8, 9, 15 and 16 of 28-day cycle over 2 to 10 mins by LC-MS/MS analysis. The class given is ADME, organism-based. Conditions: in vivo.
Series [3] concerns the target T2, Cytochrome P450 2C8 (Homo sapiens, UniProt P10632).
T2 sequence (P10632 whole entry): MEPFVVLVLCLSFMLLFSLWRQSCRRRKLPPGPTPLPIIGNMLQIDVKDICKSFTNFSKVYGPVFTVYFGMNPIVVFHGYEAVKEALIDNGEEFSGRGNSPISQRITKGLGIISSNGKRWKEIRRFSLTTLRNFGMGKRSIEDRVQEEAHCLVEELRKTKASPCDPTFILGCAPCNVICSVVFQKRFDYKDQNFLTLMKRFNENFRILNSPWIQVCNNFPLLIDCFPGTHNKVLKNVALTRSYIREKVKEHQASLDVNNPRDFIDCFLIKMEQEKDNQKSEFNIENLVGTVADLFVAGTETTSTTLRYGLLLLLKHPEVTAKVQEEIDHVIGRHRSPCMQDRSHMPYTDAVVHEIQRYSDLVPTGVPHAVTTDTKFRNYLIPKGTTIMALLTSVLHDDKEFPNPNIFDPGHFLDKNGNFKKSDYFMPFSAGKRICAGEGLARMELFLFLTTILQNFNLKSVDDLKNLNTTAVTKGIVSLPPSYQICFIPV
The experiment in a line: Drug metabolism in pooled human hepatocytes assessed as disapperance rate at 1 uM by LC-MS/MS analysis in presence of 30 uM CYP2C8 inhibitor montelukast. It counts as ADME, cell-based, Hepatocyte. Put shortly:
(§1)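 Pooled human hepatocytes in suspension (~0.5 x 10^6 viable cells/mL) were incubated with 1 µM carfilzomib at 37°C under 5% CO2, with or without isoform-selective CYP chemical inhibitors. Reactions were quenched with acetonitrile at 0, 15, 30, 60 and 120 min. Carfilzomib was quantified by non-validated LC-MS/MS after protein precipitation.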

The test system of series [4] is Plasma. The experiment in a line: Drug metabolism in plasma of human multiple myeloma patient assessed as morpholino-hPhe-Leu-Phe-Leu-diol metabolite formation at 15 mg/m'2, iv administered as single dose measured within first 30 mins after end of drug infusion by LC-MS/MS analysis. It counts as ADME, organism-based. The settings on record: in vivo, 0.5 h. Put shortly:
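Patients with multiple myeloma received a single 15 mg/m2 carfilzomib dose. Plasma was sampled pre-dose, at end of infusion, at 5, 15, 30 min and at 1, 1.5, 2, 4, 6, 24 h. Samples were protein-precipitated and analyzed by LC-MS/MS (metabolites 0.500–500 ng/mL) with deuterated internal standards.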

Series [5] can be described thus: Cmax in human patient with relapsed solid tumor at 20 mg/m'2, iv administered on days 1, 2, 8, 9, 15 and 16 of 28-day cycle over 2 to 10 mins measured on day 16 of cycle 1 by LC-MS/MS analysis. It counts as ADME, organism-based. Conditions: in vivo. Also on record: route intravenous. Put shortly: (§2)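 Patients with relapsed solid tumors (n=3) received carfilzomib IV at 20 mg/m2. Plasma was sampled on Days 1 and 16 of Cycle 1 before dosing, at end of administration, and at 5, 15, 30 min and 1, 2, 4 h after. Samples underwent solid phase extraction and LC-MS/MS with d10-carfilzomib internal standard over 0.100–200 ng/mL. Parameters were derived noncompartmentally (constant IV infusion model) from actual elapsed time from infusion start.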

Series [6] has as its target T1, CYP3A. Nature of the series: Inhibition of CYP3A in human liver microsomes assessed as substrate metabolite formation using testosterone as substrate measured after 5 mins by LC-MS/MS analysis. The class given is ADME. Conditions: probe testosterone. Put shortly:
(§3)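 Pooled HLM from 16 donors were incubated at 37°C in duplicate with carfilzomib 0.01–10 µM and probe substrate at about its Km. Substrates were phenacetin, amodiaquine, diclofenac, S-mephenytoin, dextromethorphan, testosterone and midazolam. Protein was 0.1 mg/mL, or 0.05 mg/mL with midazolam. Reactions ran 5 min without preincubation, then were quenched with acetonitrile. Metabolites were measured by LC-MS/MS relative to 0.5% acetonitrile controls.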

The nature of series [7]: Half life in human patient with relapsed solid tumor at 20 mg/m'2, iv administered on days 1, 2, 8, 9, 15 and 16 of 28-day cycle over 2 to 10 mins measured on day 16 of cycle 1 by LC-MS/MS analysis. The class given is ADME, organism-based. The settings on record: in vivo. An outline of the steps: as §2
For series [8], the target named is T3, Cytochrome P450 1A2 (Homo sapiens, UniProt P05177).
T3 sequence (P05177 whole entry): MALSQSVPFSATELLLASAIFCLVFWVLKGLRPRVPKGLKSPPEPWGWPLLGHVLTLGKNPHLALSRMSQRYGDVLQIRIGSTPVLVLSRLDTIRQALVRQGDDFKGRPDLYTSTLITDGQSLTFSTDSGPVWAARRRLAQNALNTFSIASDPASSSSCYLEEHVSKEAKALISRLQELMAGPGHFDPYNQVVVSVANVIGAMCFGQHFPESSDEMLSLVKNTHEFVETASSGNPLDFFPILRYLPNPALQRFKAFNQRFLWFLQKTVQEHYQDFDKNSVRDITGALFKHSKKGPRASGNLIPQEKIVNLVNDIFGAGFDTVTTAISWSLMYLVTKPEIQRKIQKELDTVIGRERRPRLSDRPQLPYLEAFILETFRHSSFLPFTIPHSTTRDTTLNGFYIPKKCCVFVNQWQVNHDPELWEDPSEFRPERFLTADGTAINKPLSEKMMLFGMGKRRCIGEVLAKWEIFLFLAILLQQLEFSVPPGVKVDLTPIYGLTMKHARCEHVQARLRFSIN
The experiment in a line: Drug metabolism in pooled human hepatocytes assessed as disapperance rate at 1 uM by LC-MS/MS analysis in presence of 30 uM CYP1A2 inhibitor furafylline. It counts as ADME, cell-based, Hepatocyte. Put shortly: as §1

A short description of series [9]: AUC last in human patient with relapsed solid tumor at 20 mg/m'2, iv administered on days 1, 2, 8, 9, 15 and 16 of 28-day cycle over 2 to 10 mins measured on day 16 of cycle 1 by LC-MS/MS analysis. The class given is ADME, organism-based. The arrangement: route intravenous, time 0 - last. Conditions: plasma. An outline of the steps: as §2
Series [10] concerns the target Cytochrome P450 2C19 (Homo sapiens, UniProt P33261). Nature of the series: Inhibition of CYP2C19 in human liver microsomes using S-mephenytoin as substrate after 5 mins by LC-MS/MS analysis. The class given is ADME. Put shortly: as §3
Series [11] concerns Hepatocyte. Nature of the series: Cytotoxicity against human hepatocytes assessed as cell viability by MTT assay. It counts as cell-based. Put shortly:
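MTT viability assay in cultured human hepatocytes from 3 donors after 3 days of carfilzomib exposure (0.1, 0.5, 2.5 µM) with daily medium and compound renewal. Solvent control was 0.08% DMSO.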

Chain of Cytochrome P450 2C19 (P33261 whole entry): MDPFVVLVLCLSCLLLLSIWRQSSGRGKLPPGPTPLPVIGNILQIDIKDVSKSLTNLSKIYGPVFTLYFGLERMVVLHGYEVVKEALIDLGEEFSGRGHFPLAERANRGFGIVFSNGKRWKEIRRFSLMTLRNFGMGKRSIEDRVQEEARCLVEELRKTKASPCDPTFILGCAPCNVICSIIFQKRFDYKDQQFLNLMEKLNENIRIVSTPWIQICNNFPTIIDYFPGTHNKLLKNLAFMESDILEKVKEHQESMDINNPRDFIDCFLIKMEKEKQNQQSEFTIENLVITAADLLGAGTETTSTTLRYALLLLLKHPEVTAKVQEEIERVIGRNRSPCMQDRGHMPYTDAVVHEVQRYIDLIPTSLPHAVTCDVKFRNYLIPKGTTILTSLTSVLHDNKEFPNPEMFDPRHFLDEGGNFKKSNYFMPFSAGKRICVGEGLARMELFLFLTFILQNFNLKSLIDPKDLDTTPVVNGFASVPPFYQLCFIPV

On to `CC(C)C[C@H](NC(=O)[C@H](CCc1ccccc1)NC(=O)CN1CCOCC1)C(=O)N[C@@H](Cc1ccccc1)C(=O)N[C@@H](CC(C)C)C(=O)[C@@]1(C)CO1` [CARFILZOMIB], for which, in series [1], the Ki came to 11 µM. Also, in [1], the kinact was 0.00167 s⁻¹. For the same molecule, the Drug metabolism result in [2] is “metabolite_detected”; in [3], 0.014 min⁻¹; in series [4] it was “metabolite_detected”; in [8] it was 0.016 min⁻¹. The molecule also registered a Cmax in [5] of 3710 ng/mL. Also, the IC50 at 5 min in series [6] was greater than 10 µM. Also, the half-life in [7] is 1.1 h. The same molecule registered an AUC(0-t) in series [9] of 301 ng·h/mL. In series [10], this molecule came in with an IC50 greater than 10 µM. Further, the Activity entry in [11] is “Non-toxic”.
